As usually defined, the Ki is a dissociation constant, usually derived from enzyme kinetics or from competition with a known ligand. Read a low Ki as a stronger hold on the target.

This passage reports Ki and inhibition results from ChEMBL document CHEMBL1165920, “Structural determinants for the inhibitory ligands of orotidine-5'-monophosphate decarboxylase” (Bioorg Med Chem, 2010).

Experiment [1] addresses Orotidine 5'-phosphate decarboxylase (Methanobacterium thermoautotrophicum, UniProt O26232). The experiment can be described thus: Inhibition of Methanothermobacter thermautotrophicus uridine 5'-monophosphate synthase after overnight incubation at room temperature by VP-ITC microcalorimetry. The essentials:
(§1)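 Isothermal titration calorimetry with Mt ODCase (final 20 nM). Enzyme stock was kept in 50 mM Tris pH 7.5, 20 mM DTT, 40 mM NaCl overnight at rt. Assay buffer was degassed 50 mM Tris pH 7.5 with 1 mM DTT. Run at 55 °C, started by injecting 5 mM OMP in 50 mM Tris. Inhibitor series spanned 5–40 µM or 0.5–5 mM. Competitive Ki was derived from Ki(app) = Ki(1+[S]/KM).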

The target of experiment [2] is T1, Orotidine 5'-phosphate decarboxylase (Saccharomyces cerevisiae S288c, UniProt P03962).
T1 sequence (P03962 whole entry): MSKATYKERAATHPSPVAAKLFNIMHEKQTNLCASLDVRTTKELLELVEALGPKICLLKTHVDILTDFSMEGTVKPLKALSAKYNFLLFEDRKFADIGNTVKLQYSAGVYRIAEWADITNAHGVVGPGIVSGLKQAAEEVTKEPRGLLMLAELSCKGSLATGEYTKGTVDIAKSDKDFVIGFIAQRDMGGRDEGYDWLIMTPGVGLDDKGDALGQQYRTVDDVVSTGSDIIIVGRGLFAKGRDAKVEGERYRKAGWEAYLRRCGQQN
The experiment can be described thus: Inhibition of Saccharomyces cerevisiae uridine 5'-monophosphate synthase after overnight incubation at room temperature by VP-ITC microcalorimetry.

The nature of experiment [3]: Inhibition of Helicobacter pylori uridine 5'-monophosphate synthase after overnight incubation at room temperature by VP-ITC microcalorimetry. The essentials: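 Reversible inhibition measured by ITC with Hp ODCase (final 60 nM) and 20 µM OMP substrate. Assay buffer was degassed 50 mM Tris pH 7.5 with 1 mM DTT. Inhibitor series were 0.25–1.5 µM or 0.25–2.5 mM. Ki was fitted as competitive from Ki(app) = Ki(1+[S]/KM).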

Experiment [4] deals with Orotidine 5'-phosphate decarboxylase (Methanobacterium thermoautotrophicum) (UniProt O26232). Briefly: Competitive inhibition of Methanothermobacter thermautotrophicus uridine 5'-monophosphate synthase after overnight incubation at room temperature by Lineweaver-Burke plot analysis. The essentials:
as §1

Experiment [5] deals with T2, Orotidine phosphate decarboxylase (Plasmodium falciparum) (UniProt Q8T6J6).
T2 sequence (whole entry): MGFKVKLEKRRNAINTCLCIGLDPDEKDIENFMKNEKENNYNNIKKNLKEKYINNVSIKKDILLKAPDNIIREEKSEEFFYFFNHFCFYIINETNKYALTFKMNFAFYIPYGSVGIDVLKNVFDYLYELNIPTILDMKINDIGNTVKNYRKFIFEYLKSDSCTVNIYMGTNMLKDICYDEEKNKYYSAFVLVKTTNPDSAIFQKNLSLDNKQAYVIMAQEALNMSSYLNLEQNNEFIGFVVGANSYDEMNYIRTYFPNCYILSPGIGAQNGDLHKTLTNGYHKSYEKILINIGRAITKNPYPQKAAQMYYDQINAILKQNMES
The note with it: 0.5 to 5 mM.

Experiment [6] deals with T1, Orotidine 5'-phosphate decarboxylase. The experiment can be described thus: Inhibition of Saccharomyces cerevisiae uridine 5'-monophosphate synthase.

Active and inactive are the calls of the source. No cut-off for these calls is given here.

Chain of Orotidine 5'-phosphate decarboxylase (Methanobacterium thermoautotrophicum, UniProt O26232) (O26232 whole entry): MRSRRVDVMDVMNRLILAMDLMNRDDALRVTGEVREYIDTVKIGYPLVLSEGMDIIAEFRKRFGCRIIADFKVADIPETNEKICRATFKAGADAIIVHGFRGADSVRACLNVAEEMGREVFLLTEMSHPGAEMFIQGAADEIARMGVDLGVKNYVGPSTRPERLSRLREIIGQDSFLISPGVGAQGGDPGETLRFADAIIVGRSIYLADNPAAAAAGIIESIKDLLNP
Chain of Orotidine 5'-phosphate decarboxylase (Methanobacterium thermoautotrophicum) (O26232 whole entry, looked up): as the sequence (O26232 whole entry) above

With `NC(=O)c1[nH]nc([C@@H]2O[C@H](COP(=O)(O)O)[C@@H](O)[C@H]2O)c1O`, the inhibition constant Ki in experiment [1] was 6200 nM; in experiment [2], 5 nM; in experiment [3] it was 130 nM. The inhibition entry in experiment [4] is “Active”.
`N#Cc1cc(=O)[nH]c(=O)n1[C@@H]1O[C@H](COP(=O)(O)O)[C@@H](O)[C@H]1O`: the inhibition entry in experiment [5] was “Active”.
For the molecule `O=c1cc(O)n([C@@H]2O[C@H](COP(=O)(O)O)[C@@H](O)[C@H]2O)c(=O)[nH]1`, the Ki in experiment [6] came out at 0.0088 nM; in experiment [2], 0.009 nM.
